# From PMC4467585 (Journal of Thoracic Oncology, 2015)
# Where two headings read alike, the source gives them in different places.
# Columns and labels:
# [1] = system: EML4-ALK xenograft models of NSCLC; conditions: including those exhibiting crizotinib resistance; cited from earlier work
# STK22D = conditions: enzyme panel; cited from earlier work
# ALK [2] = conditions: cellular level; cited from earlier work
# [3] = Phase I study: DLTs, MTD and adverse events; format: in vivo, human; conditions: for Dose-limiting toxicity: one patient
# Outline: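 Adult Japanese patients with ALK-rearranged advanced tumors, progressed on standard therapy. Oral test compound: single dose in a 3-day PK run-in, then once daily in continuous 21-day cycles, 300–750 mg. Cohorts of 3–6 escalated by Bayesian logistic regression model with overdose control (<25% posterior DLT probability in ≥33–≤100% interval). DLTs assessed over cycle 1 including run-in; AEs graded CTCAE v4.03; data cutoff July 4, 2014.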
# ALK-rearranged NSCLC [4] = format: in vivo, human; conditions: for Duration of response to ceritinib: previously treated with alectinib
# Outline: (§1)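 Investigators assessed response by RECIST v1.1 using CT or MRI at baseline, then day 1 of every odd cycle (−3 to +14 days), excluding cycle 1 day 1. NSCLC patients also had brain MRI or head CT. Oral test compound was given once daily in 21-day cycles. Expansion patients were pooled with escalation patients at the same dose. ORR was reported with exact Clopper–Pearson 95% CI; data cutoff July 4, 2014.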
# [5] = system: alectinib-resistant tumor; conditions: patient who had progressed on alectinib; cited from earlier work
# IGF-1R = conditions: enzyme panel; cited from earlier work
# ALK [6] = conditions: enzyme-based assays; cited from earlier work
# ALK [7] = conditions: more potent; cited from earlier work
# [8] = ASCEND-1, cited from earlier work
# [9] = Phase I study: single- and multiple-dose plasma pharmacokinetics; format: in vivo, human
# ALK-rearranged NSCLC [10] = conditions: ASCEND-1, cited from earlier work; for PFS: 750 mg once daily
# InsR = conditions: enzyme panel; cited from earlier work
# c-MET = conditions: unlike crizotinib; cited from earlier work
# [11] = ASCEND-1; cited from earlier work
# ALK-rearranged tumors = assay: Phase I study: tumor response, all patients incl. IMT; format: in vivo, human; conditions: 11 of 20, 300 to 750 mg
# Outline: as §1
# [12] = cited from earlier work
# [13] = PK run-in, ln(parameter) = exponent × ln(dose) + constant, 300 to 750 mg
smiles,measurement,setting,value
"Cc1cc(Nc2ncc(Cl)c(Nc3ccccc3S(=O)(=O)C(C)C)n2)c(OC(C)C)cc1C1CCNCC1 [Ceritinib, 5-chloro-N2-(2-isopropoxy-5-methyl-4-(piperidin-4-yl)phenyl)-N4-(2-(isopropylsulfonyl)phenyl)pyrimidine-2,4-diamine]",Antitumor activity in xenograft models,[1],marked antitumor activity
same,IC50,STK22D,23 nM
same,Dose-limiting toxicity,[3]; 600 mg once daily,grade 3 lipase increase
same,Dose-limiting toxicity,[3]; 750 mg once daily,grade 3 drug-induced liver injury
same,Posterior probability of DLT rate being in the excessive toxicity interval (≥33% to ≤100%),"[3]; 750-mg once-daily dose, BLRM",7.3%
same,Maximum-tolerated dose (MTD),"[3]; Japanese patients with ALK-rearranged tumors, oral",750 mg once daily
same,Adverse event: diarrhea,"[3]; all patients, 300 to 750 mg",75%
same,Adverse event: nausea,"[3]; all patients, 300 to 750 mg",95%
same,Adverse event: vomiting,"[3]; all patients, 300 to 750 mg",75%
same,Patients with at least one dose interruption due to AEs,"[3]; all patients, 11 patients",55%
same,Patients with at least one dose reduction due to AEs,"[3]; all patients, nine patients",45%
same,Patients reporting grade 3/4 AEs,"[3]; all patients, sixteen patients",80%
same,Patients reporting grade 3/4 AEs suspected to be drug related,"[3]; all patients, ten patients",50%
same,Grade 3/4 increased ALT suspected to be drug related,"[3]; all patients, two patients",10%
same,Patients in whom AEs led to discontinuation,"[3]; all patients, two patients",10%
same,"Partial response, patients",ALK-rearranged NSCLC [4]; ALKi-naive NSCLC patients,two of four
same,"Partial response, patients",ALK-rearranged NSCLC [4]; alectinib-pretreated NSCLC patients,two of four
same,"Partial response, patients",ALK-rearranged NSCLC [4]; crizotinib-pretreated NSCLC patients,five of nine
same,PR among patients previously treated with ALK inhibitors,ALK-rearranged NSCLC [4]; eight of 15 NSCLC patients,53%
same,Patients with a reduction in the size of target lesions,ALK-rearranged NSCLC [4]; of the 16 evaluable NSCLC patients,15 patients
same,Disease control rate,"ALK-rearranged NSCLC [4]; patients with NSCLC across all dose groups, 13 of 19",68%
same,IC50,IGF-1R,8 nM
same,Potency compared with crizotinib in inhibiting ALK,ALK [7],20 fold
same,Incidence of drug-related grade 3/4 AEs,[8],49%
same,Maximum-tolerated dose (MTD),[8]; oral,750 mg once daily
same,"Exponent of power model, AUC0–24 versus dose",[9]; [13],1.04
same,"Exponent of power model, Cmax versus dose",[9]; [13],0.909
same,half-life,"[9]; human, plasma, oral",22 to 33 h
same,Tmax,"[9]; human, plasma, oral, Median Tmax, across the tested doses and profile days",2 to 7 h
same,Exposure numerically higher compared with Asian patients in ASCEND-1,[9]; n = 3,< 30%
same,PFS,ALK-rearranged NSCLC [10]; ALK inhibitor naive (n = 83),18.4 months
same,PFS,ALK-rearranged NSCLC [10]; previously treated with crizotinib (n = 163),6.9 months
same,ORR,ALK-rearranged NSCLC [10]; ALK inhibitor naive,72.3%
same,ORR,ALK-rearranged NSCLC [10]; all patients (n = 246),61.8%
same,ORR,ALK-rearranged NSCLC [10]; previously treated with crizotinib,56.4%
same,IC50,InsR,7 nM
same,Inhibition of the kinase activity of c-MET,c-MET,did not inhibit
same,Increase in exposure in Asian patients compared with non-Asian patients,[11],< 30%
same,Overall response rate,ALK-rearranged tumors,55%
C[C@@H](Oc1cc(-c2cnn(C3CCNCC3)c2)cnc1N)c1c(Cl)ccc(F)c1Cl [Crizotinib],"Gastrointestinal AEs (including nausea, diarrhea, and vomiting)",[12],39–56%
